One data set has as its target folate receptor (FR). Particulars: high affinity FR, 1:1 stoichiometry; cited from earlier work.
For data set [1], the target named is reduced folate carrier (RFC). The settings on record: low affinity folate carrier RFC; cited from earlier work.
The conditions of data set [2]: at 300 K; cited from earlier work.
A further data set has as its system KB (FR+) cells. The experiment in a line: MTT cell viability assay, KB cells. Particulars: 100 μM (highest concentration), 24 h incubation. It is filed as cell-based, human. Put shortly:
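KB cells kept in RPMI-1640 (25 mM HEPES, 2 mM L-glutamine, 15% fetal calf serum, penicillin/streptomycin) and seeded at 25 000 per well overnight. Unlabelled test conjugate added in triplicate at final 0–100 μM for 24 h in the dark. Cells then DPBS-washed thrice and given MTT (5 mg/mL solution) for 3 h. Formazan was dissolved in DMSO and read at 540 nm. Viability is expressed as percent of untreated-control absorbance.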

A short description of data set [3]: Solubility in water after HPLC purification. Type of data set: physicochemical. Particulars: after cleavage from solid support and reverse-phase HPLC purification.
Data set [4] concerns the target folate binding protein (FBP) (Bos taurus, UniProt P02702). The experiment in a line: Hyperpolarized 129Xe NMR with folate binding protein. Particulars: 30 μM FBP, 30 and 60 μM biosensor, acetate buffer pH 5.0 with and without 10% glycerol, incubated 30 min.

*1 amine or outer side, *2 acyl side, *3 side chain or, on linkers, in order; H or OH if unused. Where a SMILES comes first, the peptide text is derived from it. Side-chain parts run from the residue outwards. [ ]: non-standard residue; d: D form. The star is where a group is joined. X1 = COc1cc2c3cc1OCCOc1cc4c(cc1OC)Cc1cc5c(OC)cc1Cc1cc(c(OCc6cn(CCC(=O)*)nn6)cc1C4)OCCOc1cc(c(cc1OC)Cc1cc(c(OC)cc1C3)OCCO5)C2; Pteroyl = Nc1nc2ncc(CNc3ccc(C(=O)*)cc3)nc2c(=O)[nH]1; γGlu = O=C(O)[C@H](CCC(=O)[*:2])N[*:1]; AEEEA = NCCOCCOCCOCC(=O)O; StBu = CC(C)(C)S*

Consider three compounds from publication PMC4306503 (Bioconjugate Chemistry, 2014).

Sequence of folate binding protein (FBP) (P02702 20-241): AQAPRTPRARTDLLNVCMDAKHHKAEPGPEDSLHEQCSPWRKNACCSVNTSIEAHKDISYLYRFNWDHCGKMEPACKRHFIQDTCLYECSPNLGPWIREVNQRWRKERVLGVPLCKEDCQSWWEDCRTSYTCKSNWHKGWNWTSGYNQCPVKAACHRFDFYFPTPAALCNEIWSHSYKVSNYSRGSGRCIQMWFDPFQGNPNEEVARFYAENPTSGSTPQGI

On to `CN1c2c(nc(N)[nH]c2=O)NCC1CNc1ccc(C(=O)N[C@@H](CCC(=O)O)C(=O)O)cc1` (stereo partly drawn) [5-methyltetrahydrofolate, 5-methyl tetrahydrofolate], for which the Kd – broadly, the free concentration of one partner at which half of the binding sites on the other are occupied at equilibrium, for simple one-to-one binding – at folate receptor (FR) is 0.1 to 1 nM. The dissociation constant entry in data set [1] is “micromolar”.
Take `[Xe]` [129Xe]: the water solubility in data set [2] is 4.2 mM atm^–1.
As to `COc1cc2c3cc1OCCOc1cc4c(cc1OC)Cc1cc5c(OC)cc1Cc1cc(c(OCc6cn(CCC(=O)N[C@@H](CCCCNC(=O)CC[C@H](NC(=O)c7ccc(NCc8cnc9nc(N)[nH]c(=O)c9n8)cc7)C(=O)O)C(=O)N[C@@H](CCCCN)C(=O)N[C@@H](CCCNC(=N)N)C(=O)N[C@@H](CCCCN)C(=O)N[C@@H](CCCNC(=N)N)C(=O)N[C@@H](CCCCN)C(=O)NCCOCCOCCOCC(=O)N[C@@H](CCCNC(=N)N)C(=O)N[C@@H](CCCCN)C(=O)N[C@@H](CSSC(C)(C)C)C(=O)N[C@@H](CCCNC(=N)N)C(N)=O)nn6)cc1C4)OCCOc1cc(c(cc1OC)Cc1cc(c(OC)cc1C3)OCCO5)C2` [compound 24] (X1-K([γGlu-Pteroyl])KRKRK[AEEEA]RKC(StBu)R-NH2), the “viability (maximum toxicity)” value in the data set on KB (FR+) cells was 23%. For the same compound, the solubility in water entry in data set [3] is “readily soluble in water”. Further, the “protein bound 129Xe NMR signal” value in data set [4] was “no observable protein bound signal”.
